Ki data for four compounds are collected here from ChEMBL document CHEMBL1133567, “5-Azidoimidacloprid and an acyclic analogue as candidate photoaffinity probes for mammalian and insect nicotinic acetylcholine receptors” (J Med Chem, 2000).

A short description of assay [1]: Binding affinity for nAChR with [3H]nicotine in rat brain. The class given is tissue-based. The method, boiled down:
(§1)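 Competition with 5 nM [3H](-)-nicotine against varied inhibitor concentrations, using 400 µg protein from rat brain membranes or 100 µg protein from recombinant rat α4β2 membranes. Incubation 30 min at 22 °C in Tris-HCl pH 7.4 buffer with NaCl, KCl, CaCl2, MgSO4, EDTA. Stopped by filtration through polyethylenimine-soaked GF/B filters. Nonspecific binding with 5 µM (-)-nicotine.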

In assay [2] the target is Nicotinic acetylcholine receptor. The assay is described as follows: Binding affinity for nAChR with [3H]imidacloprid in Myzus persicae. It counts as protein-complex assay.
For assay [3] the target is unchanged. The assay can be described thus: Binding affinity for nAChR with [3H]imidacloprid in Drosophila. It counts as protein-complex assay, Drosophila melanogaster.
The target in assay [4] is Neuronal acetylcholine receptor subunit alpha-4 (Rattus norvegicus, UniProt P09483+P12390). The assay can be described thus: Binding affinity for nAChR with [3H]-nicotine in rat alpha4 beta2 membranes. It counts as cell membranes. The method, boiled down: as §1
Sequence of Neuronal acetylcholine receptor subunit alpha-4 (P09483 whole entry, one chain of several): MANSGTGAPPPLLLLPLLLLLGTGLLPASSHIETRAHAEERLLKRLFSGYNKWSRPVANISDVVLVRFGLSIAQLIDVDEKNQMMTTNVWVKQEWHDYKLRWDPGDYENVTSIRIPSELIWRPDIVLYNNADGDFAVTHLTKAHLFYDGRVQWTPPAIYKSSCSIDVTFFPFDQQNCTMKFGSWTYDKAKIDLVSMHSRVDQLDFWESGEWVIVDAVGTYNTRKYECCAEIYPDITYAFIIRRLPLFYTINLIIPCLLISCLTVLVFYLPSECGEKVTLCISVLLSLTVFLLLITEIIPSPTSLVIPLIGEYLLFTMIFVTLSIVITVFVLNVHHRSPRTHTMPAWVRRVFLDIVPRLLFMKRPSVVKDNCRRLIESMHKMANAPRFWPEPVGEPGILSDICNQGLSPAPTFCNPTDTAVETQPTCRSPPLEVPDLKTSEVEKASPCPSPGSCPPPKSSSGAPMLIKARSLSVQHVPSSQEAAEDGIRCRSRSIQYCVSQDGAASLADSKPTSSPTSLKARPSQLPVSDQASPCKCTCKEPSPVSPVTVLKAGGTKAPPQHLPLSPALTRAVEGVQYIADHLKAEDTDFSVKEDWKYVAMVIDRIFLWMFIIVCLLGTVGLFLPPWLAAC

Usually Ki stands for the dissociation constant of the complex between target and ligand, obtained from inhibition or displacement. As for `C/N=C(\NCc1ccc(Cl)nc1)N[N+](=O)[O-]`, the Ki is 3500 nM in assay [1], 12 nM in assay [2] and 10 nM in assay [3].
For the compound `O=[N+]([O-])NC1=NCCN1Cc1ccc(Cl)nc1` [IMIDACLOPRID], the Ki was 290 nM in assay [1], 1.9 nM in assay [2], 50 nM in assay [4] and 2.1 nM in assay [3].
For `C/N=C(\NCc1cnc(Cl)c(N=[N+]=[N-])c1)N[N+](=O)[O-]`, the Ki in assay [1] was 44 nM; in assay [2], 4.5 nM; in assay [3], 13 nM.
Regarding `[N-]=[N+]=Nc1cc(CN2CCNC2=N[N+](=O)[O-])cnc1Cl` [5-AZIDOIMIDACLOPRID], the Ki in assay [1] turned out to be 44 nM; in assay [2] it was 1 nM; in assay [4], 4.4 nM; in assay [3], 15 nM.
